Results as given in ChEMBL document CHEMBL3232768, “Structure-activity relationships of β-hydroxyphosphonate nucleoside analogues as cytosolic 5'-nucleotidase II potential inhibitors: synthesis, in vitro evaluation and molecular modeling studies” (Eur J Med Chem, 2014).
pKi: −log10 of the molar value.

Assays:
Homo sapiens = organism: Homo sapiens; experiment: Inhibition of recombinant C-terminal His-tagged cN2 N-terminal 30 amino acid deletion mutant (unknown origin) expressed in Escherichia coli BL21 using IMP as substrate at 1 mM after 5 mins by green malachite phosphate assay
How it was run: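 Enzyme was purified from E. coli BL21 carrying pET24b by His-Trap affinity and then Superdex 75 gel filtration. Final enzyme was 0.1 in 50 mM imidazole pH 6.5, 500 mM NaCl, 10 mM MgCl₂, 1 mM DTT on ice. The reaction was started with 50 IMP plus equimolar Mg²⁺ and run 5 min at 37 °C. Malachite green reagent stopped it; released phosphate was read above 630 nm against a phosphate calibration curve.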

[1] = Competitive inhibition of recombinant C-terminal His-tagged cN2 N-terminal 30 amino acid deletion mutant (unknown origin) expressed in Escherichia coli BL21 using IMP as substrate by double reciprocal plot analysis; design: species or system Homo sapiens
How it was run: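 Kinetic assay with His-Trap and Superdex 75-purified enzyme at 0.1. Buffer was 50 mM imidazole pH 6.5, 500 mM NaCl, 10 mM MgCl₂, 1 mM DTT, with enzyme and substrate freshly prepared in it. Rate constants were measured at IMP from 200 to 3 mM to derive Ki. It was also used for compounds that react with the malachite green colorant.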

| inhibition (Homo sapiens) [%] | SMILES | pKi [1] |
| --- | --- | --- |
| 40 | CCCCC#Cc1cn([C@@H]2O[C@H]([C@H](O)CP(=O)(O)O)[C@@H](O)[C@H]2O)c(=O)nc1N | – |
| 11 | CCOP(=O)(C[C@@H](O)[C@H]1O[C@@H](n2ccc(=O)[nH]c2=O)[C@H](O)[C@@H]1O)OCC | – |
| 21 | CCOP(=O)(C[C@@H](O)[C@H](CO)O[C@H](CO)n1ccc(N)nc1=O)OCC | – |
| – | Nc1nc(=O)n([C@@H]2O[C@H]([C@H](O)CP(=O)(O)O)[C@@H](O)[C@H]2O)cc1/C=C/c1ccccc1 | 2.94 |
| 10 | CCOP(=O)(C[C@@H](O)[C@H](CO)O[C@H](CO)n1ccc(=O)[nH]c1=O)OCC | – |
| – | O=c1[nH]c(=O)n([C@@H]2O[C@H]([C@H](O)CP(=O)(O)O)[C@@H](O)[C@H]2O)cc1/C=C/c1ccccc1 | 2.47 |
| 35 | Nc1ccn([C@@H]2O[C@H]([C@H](O)CP(=O)(O)O)[C@H](O)[C@@H]2O)c(=O)n1 | 1.95 |
| 25 | O=c1ccn([C@@H]2O[C@H]([C@H](O)CP(=O)(O)O)[C@H](O)[C@H]2O)c(=O)[nH]1 | – |
| 45 | Nc1ccn([C@@H](CO)O[C@@H](CO)[C@H](O)CP(=O)(O)O)c(=O)n1 | 2.39 |
| 18 | CCOP(=O)(C[C@@H](O)[C@H]1O[C@@H](n2ccc(N)nc2=O)[C@H](O)[C@@H]1O)OCC | – |
| – | O=c1[nH]c(=O)n([C@@H]2O[C@H]([C@H](O)CP(=O)(O)O)[C@@H](O)[C@H]2O)cc1C#Cc1ccccc1 | 2.66 |
| 20 | O=c1ccn([C@@H](CO)O[C@@H](CO)[C@H](O)CP(=O)(O)O)c(=O)[nH]1 | – |
| 46 | CC(C)(C)C#Cc1cn([C@@H]2O[C@H]([C@H](O)CP(=O)(O)O)[C@@H](O)[C@H]2O)c(=O)nc1N | 2.13 |
| 45 | CCCCC#Cc1cn([C@@H]2O[C@H]([C@H](O)CP(=O)(O)O)[C@@H](O)[C@H]2O)c(=O)[nH]c1=O | – |
| 25 | O=c1ccn([C@@H]2O[C@H]([C@H](O)CP(=O)(O)O)[C@H](O)[C@@H]2O)c(=O)[nH]1 | < 1.30 |
| 42 | Nc1ccn([C@@H]2O[C@H]([C@@H](O)CP(=O)(O)O)[C@@H](O)[C@H]2O)c(=O)n1 | – |
| – | CC(C)(C)C#Cc1cn([C@@H]2O[C@H]([C@H](O)CP(=O)(O)O)[C@@H](O)[C@H]2O)c(=O)[nH]c1=O | 2.23 |
| 72 | O=c1ccn([C@@H]2O[C@H]([C@H](O)CP(=O)(O)O)[C@@H](O)[C@H]2O)c(=O)[nH]1 | 2.68 |
| 60 | Nc1nc(=O)n([C@@H]2O[C@H]([C@H](O)CP(=O)(O)O)[C@@H](O)[C@H]2O)cc1-c1ccccc1 | 2.70 |
| 48 | Nc1ccn([C@@H]2O[C@H]([C@H](O)CP(=O)(O)O)[C@H](O)[C@H]2O)c(=O)n1 | 2.05 |
| 85 | Nc1ccn([C@@H]2O[C@H]([C@H](O)CP(=O)(O)O)[C@@H](O)[C@H]2O)c(=O)n1 | 2.76 |
| 25 | O=c1ccn([C@@H]2O[C@H]([C@H](O)CP(=O)(O)O)[C@@H](O)[C@@H]2O)c(=O)[nH]1 | < 1.00 |
| 43 | O=c1ccn([C@@H]2O[C@H]([C@@H](O)CP(=O)(O)O)[C@@H](O)[C@H]2O)c(=O)[nH]1 | – |
| – | Nc1nc(=O)n([C@@H]2O[C@H]([C@H](O)CP(=O)(O)O)[C@@H](O)[C@H]2O)cc1C#Cc1ccccc1 | 2.05 |
| 26 | CCOP(=O)(C[C@@H](O)[C@H]1O[C@@H](n2ccc(=O)[nH]c2=O)[C@H](O)[C@H]1O)OCC | – |
| 80 | Nc1ccn([C@@H]2O[C@H]([C@H](O)CP(=O)(O)O)[C@@H](O)[C@@H]2O)c(=O)n1 | 3.01 |
| 20 | CCOP(=O)(C[C@@H](O)[C@H]1O[C@@H](n2ccc(N)nc2=O)[C@@H](O)[C@@H]1O)OCC | – |
| 2 | CCOP(=O)(C[C@@H](O)[C@H]1O[C@@H](n2ccc(=O)[nH]c2=O)[C@@H](O)[C@@H]1O)OCC | – |
| 24 | O=c1[nH]c(=O)n([C@@H]2O[C@H]([C@H](O)CP(=O)(O)O)[C@@H](O)[C@H]2O)cc1-c1ccccc1 | – |
